Results: ChEMBL document CHEMBL4257553, “Novel organophosphorus aminopyrimidines as unique structural DNA-targeting membrane active inhibitors towards drug-resistant methicillin-resistant Staphylococcus aureus” (Medchemcomm, 2018)
Converted amounts (≈) assume the structure as drawn.

Key:
Assay type in all cases: functional
Aspergillus fumigatus [1] = test: Potency index, ratio of fluconazole MIC to compound MIC for antifungal activity against Aspergillus fumigatus
Escherichia coli [2] = test: Antibacterial activity against Escherichia coli after 24 hrs by microbroth dilution method
Summary of the method: (§1)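 Tested by CLSI-standard broth microdilution against a panel of eleven bacterial strains, Gram-positive and Gram-negative, including MRSA.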

Staphylococcus aureus [3] = test: Antibacterial activity against Staphylococcus aureus ATCC 29213 after 24 hrs by microbroth dilution method; conditions: ATCC 29213, 24 h; summary of the method: as §1
Pseudomonas aeruginosa [4] = test: Antibacterial activity against Pseudomonas aeruginosa ATCC 27853 after 24 hrs by microbroth dilution method; conditions: ATCC 27853, 24 h; summary of the method: as §1
Aspergillus fumigatus [5] = test: Antifungal activity against Aspergillus fumigatus after 24 hrs by microbroth dilution method
Klebsiella pneumoniae = test: Antibacterial activity against Klebsiella pneumoniae after 24 hrs by microbroth dilution method; summary of the method: as §1
Staphylococcus aureus [6] = test: Antibacterial activity against methicillin resistant Staphylococcus aureus after 24 hrs by microbroth dilution method; summary of the method: as §1
Staphylococcus aureus [7] = test: Antibacterial activity against Staphylococcus aureus after 24 hrs by microbroth dilution method; summary of the method: as §1
Enterococcus faecalis = test: Antibacterial activity against Enterococcus faecalis after 24 hrs by microbroth dilution method; summary of the method: as §1
Pseudomonas aeruginosa [8] = test: Antibacterial activity against Pseudomonas aeruginosa after 24 hrs by microbroth dilution method; summary of the method: as §1
Acinetobacter baumannii = test: Antibacterial activity against Acinetobacter baumannii after 24 hrs by microbroth dilution method; summary of the method: as §1
Staphylococcus aureus [9] = test: Antibacterial activity against Staphylococcus aureus ATCC 25923 after 24 hrs by microbroth dilution method; conditions: ATCC 25923, 24 h; summary of the method: as §1
Escherichia coli [10] = test: Antibacterial activity against Escherichia coli ATCC 25922 after 24 hrs by microbroth dilution method; conditions: ATCC 25922, 24 h; summary of the method: as §1

| Structure (SMILES) | Ratio (Aspergillus fumigatus [1]) | MIC (Escherichia coli [2]) | MIC (Staphylococcus aureus [3]) | MIC (Pseudomonas aeruginosa [4]) | MIC (Aspergillus fumigatus [5]) | MIC (Klebsiella pneumoniae) | MIC (Staphylococcus aureus [6]) | MIC (Staphylococcus aureus [7]) | MIC (Enterococcus faecalis) | MIC (Pseudomonas aeruginosa [8]) | MIC (Acinetobacter baumannii) | MIC (Staphylococcus aureus [9]) | MIC (Escherichia coli [10]) |
| --- | --- | --- | --- | --- | --- | --- | --- | --- | --- | --- | --- | --- | --- |
| CCOP(=O)(OCC)C(Nc1ncccn1)c1ccc2oc(=O)ccc2c1 (stereo not given) | 16 | 512 µg/mL (≈ 1320 µM) | 128 µg/mL (≈ 329 µM) | 512 µg/mL (≈ 1320 µM) | > 16 µg/mL | 512 µg/mL (≈ 1320 µM) | 256 µg/mL (≈ 658 µM) | 128 µg/mL (≈ 329 µM) | 512 µg/mL (≈ 1320 µM) | 64 µg/mL (≈ 164 µM) | 64 µg/mL (≈ 164 µM) | 64 µg/mL (≈ 164 µM) | 256 µg/mL (≈ 658 µM) |
| CCCCc1nc(Cl)c(C(Nc2ncccn2)P(=O)(OCC)OCC)n1CCC (stereo not given) | 16 | 256 µg/mL (≈ 577 µM) | 128 µg/mL (≈ 288 µM) | 128 µg/mL (≈ 288 µM) | > 16 µg/mL | 64 µg/mL (≈ 144 µM) | 8 µg/mL (≈ 18 µM) | 256 µg/mL (≈ 577 µM) | 128 µg/mL (≈ 288 µM) | 128 µg/mL (≈ 288 µM) | 64 µg/mL (≈ 144 µM) | 64 µg/mL (≈ 144 µM) | 128 µg/mL (≈ 288 µM) |
| CCOP(=O)(OCC)C(Nc1ncccn1)c1ccc([N+](=O)[O-])cc1 (stereo not given) | 16 | 256 µg/mL (≈ 699 µM) | 256 µg/mL (≈ 699 µM) | 16 µg/mL (≈ 43.7 µM) | > 16 µg/mL | 256 µg/mL (≈ 699 µM) | 128 µg/mL (≈ 349 µM) | 256 µg/mL (≈ 699 µM) | 32 µg/mL (≈ 87.4 µM) | 256 µg/mL (≈ 699 µM) | 128 µg/mL (≈ 349 µM) | 8 µg/mL (≈ 21.8 µM) | 128 µg/mL (≈ 349 µM) |
| CCOP(=O)(OCC)C(Nc1ncccn1)c1c[nH]c2ccccc12 (stereo not given) | 16 | 256 µg/mL (≈ 710 µM) | 128 µg/mL (≈ 355 µM) | 256 µg/mL (≈ 710 µM) | > 16 µg/mL | 64 µg/mL (≈ 178 µM) | 4 µg/mL (≈ 11.1 µM) | 256 µg/mL (≈ 710 µM) | 256 µg/mL (≈ 710 µM) | 256 µg/mL (≈ 710 µM) | 128 µg/mL (≈ 355 µM) | 256 µg/mL (≈ 710 µM) | 256 µg/mL (≈ 710 µM) |
| Cc1ccc(C(Nc2ncccn2)P(=O)(O)O)cc1 (stereo not given) | 16 | 128 µg/mL (≈ 458 µM) | 256 µg/mL (≈ 917 µM) | 256 µg/mL (≈ 917 µM) | > 16 µg/mL | 128 µg/mL (≈ 458 µM) | 256 µg/mL (≈ 917 µM) | 256 µg/mL (≈ 917 µM) | 256 µg/mL (≈ 917 µM) | 128 µg/mL (≈ 458 µM) | 256 µg/mL (≈ 917 µM) | 128 µg/mL (≈ 458 µM) | 256 µg/mL (≈ 917 µM) |
